# Reference: ChEMBL document CHEMBL1221392, “Synthesis and cytotoxic potential of heterocyclic cyclohexanone analogues of curcumin” (Bioorg Med Chem, 2010)
# Activity calls are given as the source filed them. The calls are words filed in the database; no cut-off is given here.
# Tests used:
# MDA-MB-231 [1] = assay: Cytotoxicity against human MDA-MB-231 cells after 5 days by SRB assay; conditions: MDA-MB-231, 5 days
# [2] = Inhibition of NF-kappaB activation in human K562 cells; format: cell-based
# Method in brief: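 K562 cells electroporated with 5 µg each of a 5× NF-κB-site firefly luciferase reporter and a Renilla phRG-TK plasmid per 2.5 × 10⁶ cells. After 24 h they were resuspended at 1 × 10⁶/ml in RPMI 1640 with 0.1% FCS. Cells were then incubated 30 min before a concentration series was added. Read-out by dual luciferase; IC₅₀ reported.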
# MDA-MB-231 [3] = assay: Induction of apoptosis in human MDA-MB-231 cells assessed as increase in number of apoptotic cells at 2 to 3 uM after 18 hrs by FACScalibur flow cytometry; format: functional
# SK-BR-3 = assay: Cytotoxicity against human SKBR3 cells after 5 days by SRB assay; conditions: SK-BR-3, 5 days
# MDA-MB-231 [4] = assay: Induction of apoptosis in human MDA-MB-231 cells assessed as increase in number of apoptotic cells at 2 to 3 uM after 36 hrs by FACScalibur flow cytometry; format: functional
# MDA-MB-468 = assay: Cytotoxicity against human MDA-MB-468 cells after 5 days by SRB assay; conditions: MDA-MB-468, 5 days
# MDA-MB-231 [5] = assay: Induction of apoptosis in human MDA-MB-231 cells assessed as increase in number of apoptotic cells at 2 uM by FACScalibur flow cytometry; format: functional, cell-based
# Method in brief: (§1)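 Cells seeded at 2 × 10⁵/well in DMEM/HamF12 with 5% FBS and antibiotics, then treated for 12, 18, 24 or 36 h against a 0.1% DMSO vehicle. Staining was Annexin-V-FLUOS/propidium iodide, read by flow cytometry, as apoptotic cells % of total. Mean ± SEM from three independent experiments in triplicate, two-way ANOVA with Bonferroni post-test.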
# MDA-MB-231 [6] = assay: Induction of apoptosis in human MDA-MB-231 cells assessed as increase in number of apoptotic cells at 1 uM by FACScalibur flow cytometry; format: functional, cell-based
# Method in brief: as §1
IC50 [2] [nM],SMILES,EC50 (MDA-MB-231 [1]) [nM],also measured
> 200000,COc1ccc(OC)c(/C=C2\CCC/C(=C\c3cc(OC)ccc3OC)C2=O)c1,> 10000,–
2500,O=C1/C(=C/c2ccncc2)CCC/C1=C\c1ccncc1,1100,Activity (MDA-MB-231 [3]): <20%; IC50 (SK-BR-3): 200 nM; Activity (MDA-MB-231 [4]): 40%; EC50 (MDA-MB-468): 1900 nM
2200,O=C1/C(=C/c2ccnc(F)c2)CCC/C1=C\c1ccnc(F)c1,3300,–
3800,O=C1/C(=C/c2cccnc2F)CCC/C1=C\c1cccnc1F,3200,–
4000,COc1cc(F)c(/C=C2\CN(C)C/C(=C\c3cc(OC)c(OC)cc3F)C2=O)cc1OC,3800,–
1000,CN1C/C(=C\c2ccncc2)C(=O)/C(=C/c2ccncc2)C1,800,Activity (MDA-MB-231 [5]): Active; IC50 (SK-BR-3): 600 nM; EC50 (MDA-MB-468): 500 nM
800,CN1C/C(=C\c2cccnc2)C(=O)/C(=C/c2cccnc2)C1,2100,–
2500,O=C1/C(=C/c2cccnc2)CCC/C1=C\c1cccnc1,1500,Activity (MDA-MB-231 [3]): <20%
900,COc1cc(/C=C2\CN(C)C/C(=C\c3cc(OC)c(OC)c(OC)c3)C2=O)cc(OC)c1OC,300,Activity (MDA-MB-231 [6]): Active; IC50 (SK-BR-3): 400 nM; EC50 (MDA-MB-468): 300 nM
> 200000,O=C1/C(=C/c2cccs2)CCC/C1=C\c1cccs1 [TENYLIDONE],> 30000,–
–,COc1cc(/C=C2\CCC/C(=C\c3cc(OC)c(OC)c(OC)c3)C2=O)cc(OC)c1OC,> 30000,–
10000,COc1cc(/C=C2\CCC/C(=C\c3ccc(O)c(OC)c3)C2=O)ccc1O [CYCLOVALONE],2600,–
47000,CN1C/C(=C\c2nccn2C)C(=O)/C(=C/c2nccn2C)C1,> 30000,–
6300,COc1ccc(OC)c(/C=C2\CN(C)C/C(=C\c3cc(OC)ccc3OC)C2=O)c1,1100,IC50 (SK-BR-3): 1100 nM; EC50 (MDA-MB-468): 1100 nM
> 200000,CN1C/C(=C\c2cccs2)C(=O)/C(=C/c2cccs2)C1,> 30000,–
15000,COc1cc(/C=C/C(=O)CC(=O)/C=C/c2ccc(O)c(OC)c2)ccc1O [CURCUMIN],7600,IC50 (SK-BR-3): 2400 nM; EC50 (MDA-MB-468): 9700 nM
> 200000,Cn1cccc1/C=C1\CCC/C(=C\c2cccn2C)C1=O,> 30000,–
48000,Cn1ccnc1/C=C1\CCC/C(=C\c2nccn2C)C1=O,1900,–
34000,O=C1/C(=C/c2cccnc2)CC/C1=C\c1cccnc1,8600,–

SMILES,IC50 [2] [nM],EC50 (MDA-MB-231 [1]) [nM],also measured
CN1C2CCC1/C(=C\c1cccnc1)C(=O)/C2=C/c1cccnc1,4000,12900,–
CN1C2CCC1/C(=C\c1ccncc1)C(=O)/C2=C/c1ccncc1,1500,1100,IC50 (SK-BR-3): 700 nM; EC50 (MDA-MB-468): 600 nM
COc1cc(/C=C2/C(=O)/C(=C/c3cc(OC)c(OC)c(OC)c3)C3CCC2N3C)cc(OC)c1OC,> 200000,> 30000,–
